Assay results published in ChEMBL document CHEMBL1141332, “Cytotoxic metabolites from an Indonesian sponge Lendenfeldia sp” (J Nat Prod, 2007).
Several values for one entry are separate records, joined by “and”; a condition that tells them apart may be missing. Equal entries are not always repeated.

Assays:
HL-60 = test: Cytotoxicity against human HL60 cells; type: functional; conditions: for TGI: read-out: Log TGI (converted); for CC50: read-out: Log LC50 (the source's name) (converted)
EKVX = test: Cytotoxicity against human EKVX cells; type: functional; conditions: for CC50: read-out: Log LC50 (the source's name) (converted); for TGI: read-out: Log TGI (converted)
HOP-62 = test: Cytotoxicity against human HOP62 cells; type: functional; conditions: for CC50: read-out: Log LC50 (the source's name) (converted); for TGI: read-out: Log TGI (converted)
NCI-H522 = test: Cytotoxicity against human NCI-H522 cells; type: functional; conditions: for CC50: read-out: Log LC50 (the source's name) (converted); for TGI: read-out: Log TGI (converted)
SW-620 = test: Cytotoxicity against human SW620 cells; type: functional; conditions: for CC50: read-out: Log LC50 (the source's name) (converted); for TGI: read-out: Log TGI (converted)
SK-MEL-5 = test: Cytotoxicity against human SK-MEL-5 cells; type: functional; conditions: for CC50: read-out: Log LC50 (the source's name) (converted); for TGI: read-out: Log TGI (converted)
SK-OV-3 = test: Cytotoxicity against human SK-OV-3 cells; type: functional; conditions: for CC50: read-out: Log LC50 (the source's name) (converted); for TGI: read-out: Log TGI (converted)
A498 = test: Cytotoxicity against human A498 cells; type: functional; conditions: for TGI: read-out: Log TGI (converted)
DU-145 = test: Cytotoxicity against human DU145 cells; type: functional; conditions: for TGI: read-out: Log TGI (converted)
MDA-MB-231 [1] = test: Cytotoxicity against human MDA-MB-231 cells; type: functional; conditions: for TGI: read-out: Log TGI (converted)
[2] = Cytotoxicity against human HS578T cells; type: functional; conditions: Hs-578T; for TGI: read-out: Log TGI (converted)
CCRF-CEM = test: Cytotoxicity against human CCRF-CEM cells; type: functional; conditions: for TGI: read-out: Log TGI (converted)
[3] = molecular target: T1, Hypoxia inducible factors; HIF-1-alpha, HIF-2-alpha (Homo sapiens, UniProt Q16665+Q99814); test: Inhibition of HIF1 activity in human T47D cells by cell based reporter assay
Summary of the method: (§1)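 T47D cells grown in DMEM/F12 with glutamine, 10% FCS and penicillin/streptomycin at 37 °C under 5% CO2, then transiently transfected with the pHRE-TK-Luc reporter. Compounds from DMSO stocks were tested at half-log concentrations for 16 h, with luciferase read-out. IC50 was taken from curve fits of triplicate experiments.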

[4] = molecular target: T1, Hypoxia inducible factors; HIF-1-alpha, HIF-2-alpha; test: Inhibition of 1, 10-phenanthroline-induced HIF1 activity in human T47D cells by cell based reporter assay; summary of the method: as §1
T47D [5] = test: Inhibition of human T47D cells assessed as cell viability under hypoxic condition after 48 hrs; type: functional, cell-based
Summary of the method: (§2)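 Neutral Red proliferation/viability assay on T47D or MDA-MB-231 cells kept in DMEM/F12 with 10% FCS at 37 °C under 5% CO2, with 48 h compound exposure. Read-out was OD540, and % inhibition = 1 − OD540(treated)/OD540(control). IC50 was derived from the concentration–response data.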

T47D [6] = test: Cell viability of human T47D cells under hypoxic condition after 16 hrs; type: functional, cell-based
T47D [7] = test: Inhibition of human T47D cells assessed as cell viability under normoxic condition after 48 hrs; type: functional, cell-based; summary of the method: as §2
MDA-MB-231 [8] = test: Inhibition of human MDA-MB-231 cells assessed as cell viability under hypoxic condition after 48 hrs; type: functional, cell-based; conditions: MDA-MB-231, 48 h; summary of the method: as §2
MDA-MB-231 [9] = test: Inhibition of human MDA-MB-231 cells assessed as cell viability under normoxic condition after 48 hrs; type: functional, cell-based; conditions: MDA-MB-231, 48 h; summary of the method: as §2
CAKI-1 = test: Cytotoxicity against human CAKI1 cells; type: functional; conditions: for TGI: read-out: Log TGI (converted)

For `CC(=O)O[C@H]1C[C@H]2[C@@](C)(CC[C@H]3C(C)(C)CCC[C@@]32CO)[C@@H]2CC=C(C(C)=O)[C@H](C=O)[C@@]12C`, the GI50 (HL-60; Homo sapiens, HL-60) was 0.17 µM, the TGI (HL-60) was 0.537 µM and 2.63 µM and the GI50 (EKVX) was 0.832 µM. The CC50 (EKVX) was 4.9 µM, the TGI (EKVX) was 2.14 µM and the GI50 (HOP-62) was 0.295 µM. The CC50 (HOP-62) was 2.45 µM, the TGI (HOP-62) was 0.724 µM and the GI50 (NCI-H522) was 1.05 µM. For the same compound, the CC50 (NCI-H522) was 6.46 µM, the TGI (NCI-H522) was 2.57 µM and the GI50 (SW-620) was 0.162 µM. For the same compound, the CC50 (SW-620) was 0.676 µM, the TGI (SW-620) was 0.331 µM and the GI50 (SK-MEL-5) was 0.501 µM. For the same compound, the CC50 (SK-MEL-5) was 4.07 µM, the TGI (SK-MEL-5) was 1.7 µM and the GI50 (SK-OV-3) was 1.2 µM. The CC50 (SK-OV-3) was 6.31 µM, the TGI (SK-OV-3) was 2.75 µM and the GI50 (A498) was 1.48 µM. For the same compound, the LC50 (A498) was 5.89 µM, the TGI (A498) was 2.95 µM and the GI50 (DU-145) was 0.457 µM. For the same compound, the LC50 (DU-145) was 3.98 µM, the TGI (DU-145) was 1.58 µM and the GI50 (MDA-MB-231 [1]) was 0.891 µM. It also gave an LC50 (MDA-MB-231 [1]) of 4.57 µM, a TGI (MDA-MB-231 [1]) of 2.09 µM and a GI50 [2] of 0.24 µM. For the same compound, the LC50 [2] was 3.24 µM, the TGI [2] was 0.646 µM and the GI50 (CCRF-CEM) was 0.347 µM. The LC50 (CCRF-CEM) was 4.47 µM and the TGI (CCRF-CEM) was 1.17 µM.

For `CC(=O)C1=CC[C@H]2[C@]3(C)CC[C@H]4C(C)(C)CCC[C@]4(C(=O)O)[C@H]3CC(=O)[C@]2(C)[C@H]1C=O`, the IC50 [3] was 0.64 µM, the IC50 [4] was 0.5 µM and the IC50 (T47D [5]) was 1.9 µM. For the same compound, the IC50 (T47D [6]) was 3.3 µM, the IC50 (T47D [7]) was 1.4 µM and the IC50 (MDA-MB-231 [8]) was 1.5 µM. The IC50 (MDA-MB-231 [9]) was 1.4 µM, the GI50 (HL-60; Homo sapiens, HL-60) was 0.282 µM and the CC50 (HL-60; Homo sapiens, HL-60) was 6.31 µM. It also gave a TGI (HL-60; Homo sapiens, HL-60) of 1.38 µM, a GI50 (EKVX) of 2.14 µM and a CC50 (EKVX) of 25.1 µM. The TGI (EKVX) was 5.62 µM, the GI50 (HOP-62) was 1.35 µM and the CC50 (HOP-62) was 5.75 µM. For the same compound, the TGI (HOP-62) was 2.75 µM, the GI50 (NCI-H522) was 1.74 µM and the CC50 (NCI-H522) was 11.2 µM. It also gave a TGI (NCI-H522) of 4.17 µM, a GI50 (SW-620) of 0.324 µM and a CC50 (SW-620) of 3.39 µM. It also gave a TGI (SW-620) of 1.12 µM, a GI50 (SK-MEL-5) of 1.45 µM and a CC50 (SK-MEL-5) of 5.25 µM. The TGI (SK-MEL-5) was 2.75 µM, the GI50 (SK-OV-3) was 3.02 µM and the CC50 (SK-OV-3) was 37.2 µM. The TGI (SK-OV-3) was 10.2 µM, the GI50 (A498) was 1.12 µM and the LC50 (A498) was 15.8 µM. The TGI (A498) was 3.63 µM, the GI50 (DU-145) was 1.32 µM and the LC50 (DU-145) was 5.5 µM. It also gave a TGI (DU-145) of 2.69 µM, a GI50 (MDA-MB-231 [1]) of 1.66 µM and an LC50 (MDA-MB-231 [1]) of 6.31 µM. The TGI (MDA-MB-231 [1]) was 3.24 µM, the GI50 [2] was 1.74 µM and the LC50 [2] was 19.1 µM. It also gave a TGI [2] of 4.37 µM, a GI50 (CAKI-1) of 0.646 µM and an LC50 (CAKI-1) of 12.9 µM. For the same compound, the TGI (CAKI-1) was 2.45 µM.

`CC1OC(=O)[C@H]2[C@H]1[C@@H](O)C[C@H]1[C@]3(C)CC[C@H]4C(C)(C)CCC[C@]4(C)[C@H]3C[C@@H](O)[C@]21C` (stereo partly specified) gave an IC50 [3] of 3.5 µM, an IC50 [4] of 2.4 µM and an IC50 (T47D [5]) of 5.3 µM. For the same compound, the IC50 (T47D [6]) was 6.7 µM, the IC50 (T47D [7]) was 4.7 µM and the IC50 (MDA-MB-231 [8]) was 5.4 µM. It also gave an IC50 (MDA-MB-231 [9]) of 4.9 µM, a GI50 (HL-60; Homo sapiens, HL-60) of 11.7 µM and a CC50 (HL-60; Homo sapiens, HL-60) greater than 100 µM. It also gave a TGI (HL-60; Homo sapiens, HL-60) of 36.3 µM, a GI50 (EKVX) of 23.4 µM and a CC50 (EKVX) of 89.1 µM. The TGI (EKVX) was 45.7 µM, the GI50 (HOP-62) was 15.1 µM and the CC50 (HOP-62) was 55 µM. For the same compound, the TGI (HOP-62) was 28.8 µM, the GI50 (NCI-H522) was 19.5 µM and the CC50 (NCI-H522) was 77.6 µM. It also gave a TGI (NCI-H522) of 38.9 µM, a GI50 (SW-620) of 12 µM and a CC50 (SW-620) of 52.5 µM. The TGI (SW-620) was 25.1 µM, the GI50 (SK-MEL-5) was 13.5 µM and the CC50 (SK-MEL-5) was 52.5 µM. It also gave a TGI (SK-MEL-5) of 26.3 µM, a GI50 (SK-OV-3) of 38.9 µM and a CC50 (SK-OV-3) greater than 100 µM. It also gave a TGI (SK-OV-3) greater than 100 µM, a GI50 (A498) of 18.6 µM and an LC50 (A498) of 72.4 µM. For the same compound, the TGI (A498) was 37.2 µM, the GI50 (DU-145) was 17 µM and the LC50 (DU-145) was 72.4 µM. It also gave a TGI (DU-145) of 34.7 µM, a GI50 (MDA-MB-231 [1]) of 19.1 µM and an LC50 (MDA-MB-231 [1]) of 87.1 µM. It also gave a TGI (MDA-MB-231 [1]) of 40.7 µM, a GI50 [2] of 19.1 µM and an LC50 [2] greater than 100 µM. The TGI [2] was 53.7 µM, the GI50 (CAKI-1) was 30.9 µM and the LC50 (CAKI-1) was greater than 100 µM. For the same compound, the TGI (CAKI-1) was 56.2 µM.

`CC(=O)O[C@@H]1C[C@H]2[C@]3(C)CC[C@H]4C(C)(C)CCC[C@]4(C)[C@H]3C[C@H](O)[C@]2(C)[C@@H](C=O)[C@@H]1C(C)=O` [SCALARHERBACIN A] gave a GI50 (HL-60; Homo sapiens, HL-60) of 1.32 µM, a CC50 (HL-60; Homo sapiens, HL-60) of 8.51 µM and a TGI (HL-60; Homo sapiens, HL-60) of 3.39 µM. For the same compound, the GI50 (EKVX) was 1.32 µM, the CC50 (EKVX) was 5.75 µM and the TGI (EKVX) was 2.75 µM. The GI50 (HOP-62) was 1.07 µM, the CC50 (HOP-62) was 4.79 µM and the TGI (HOP-62) was 2.24 µM. The GI50 (NCI-H522) was 1.86 µM, the CC50 (NCI-H522) was 7.59 µM and the TGI (NCI-H522) was 3.72 µM. The GI50 (SW-620) was 0.214 µM, the CC50 (SW-620) was 1.07 µM and the TGI (SW-620) was 0.468 µM. For the same compound, the GI50 (SK-MEL-5) was 1.29 µM, the CC50 (SK-MEL-5) was 5.25 µM and the TGI (SK-MEL-5) was 2.63 µM. It also gave a GI50 (SK-OV-3) of 2 µM, a CC50 (SK-OV-3) of 8.13 µM and a TGI (SK-OV-3) of 3.98 µM. For the same compound, the GI50 (A498) was 1.82 µM, the LC50 (A498) was 6.76 µM and the TGI (A498) was 3.47 µM. For the same compound, the GI50 (DU-145) was 1.23 µM, the LC50 (DU-145) was 5.13 µM and the TGI (DU-145) was 2.51 µM. For the same compound, the GI50 (MDA-MB-231 [1]) was 1.48 µM, the TGI (MDA-MB-231 [1]) was 2.88 µM and the GI50 [2] was 1.02 µM. The LC50 [2] was 8.91 µM, the TGI [2] was 3.02 µM and the GI50 (CCRF-CEM) was 0.676 µM. The LC50 (CCRF-CEM) was 6.46 µM and the TGI (CCRF-CEM) was 2.24 µM.
